# Measles CPE – compounds protecting cells from measles virus cytopathic effect, primary screen, measles RdRp inhibitor project, single point, MLSMR library, absorbance. Measles virus-infected cells, CPE protection. protection (pct of control), % at 4 µM. hit rate 1.5% among 140,000; in the data active = protection mostly above about 24%, no sharp cut-off; inactive = mostly below about 26%
# RAM inhibit – inhibitors of the yeast RAM network, primary screen, dse1pr::URA3 reporter, 5-FOA selection; S. cerevisiae dse1pr::URA3 reporter, 5-FOA growth OD615, 2 d; analog-sensitive cbk1-as2 kinase mutant strain; inhibition, % at 50 µM; hit rate 1.8% among 190,000; AID 868, 2007;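 active = inhibition above a set limit, 3 SD over mean compound inhibition, cut at about 8.4% in these data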;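 also: 0% = DMSO-only wells with no growth and 100% = 10 µM 1-NA-PP1 full growth; inhibition rescues growth on 5-FOA so higher OD means more RAM inhibition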
# Yeast life ext – compounds extending yeast replicative lifespan, primary screen, S. cerevisiae, OD615; S. cerevisiae growth with nicotinamide; deaD strain in restrictive glucose medium; hit rate 0.68% among 130,000; inhibition of the nicotinamide effect, % at 10 µM; AID 775, 2007;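 active = inhibition above a set limit, placed 3 SD over the median of all compounds, cut at about 26% in these data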;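 also: 0% = nicotinamide-treated wells and 100% = cells grown without nicotinamide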
#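 Measured by: optical density (absorbance) at 615 nm; System: modified budding yeast, DeaD strain; Medium: restrictive CSMM-D dextrose medium; Timing: 4 h preincubation then 48 h treatment at 30 °C.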
# Mdm2 ligase inh – MDM2-luciferase reporter signal enhancers, primary screen, MDM2 E3 ligase inhibitor project, cell-based, luminescence, 1536-well | AID 1230, 2008 | cell-based MDM2 ubiquitination luciferase reporter, 2 h; 0 = plate control, 100 = twice control, blank-subtracted | hit rate 0.11% among 210,000 | E3 ubiquitin-protein ligase Mdm2 (Homo sapiens), Q00987 | signal enhancement, % at 5 µM;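 active = signal enhancement of 30% or more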;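 also: luminescence tracks abundance of the self-degrading MDM2-luciferase fusion protein; higher signal means inhibition of MDM2 E3 ligase activity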
# Target sequence (Q00987 whole entry, looked up, the tested form may be a part): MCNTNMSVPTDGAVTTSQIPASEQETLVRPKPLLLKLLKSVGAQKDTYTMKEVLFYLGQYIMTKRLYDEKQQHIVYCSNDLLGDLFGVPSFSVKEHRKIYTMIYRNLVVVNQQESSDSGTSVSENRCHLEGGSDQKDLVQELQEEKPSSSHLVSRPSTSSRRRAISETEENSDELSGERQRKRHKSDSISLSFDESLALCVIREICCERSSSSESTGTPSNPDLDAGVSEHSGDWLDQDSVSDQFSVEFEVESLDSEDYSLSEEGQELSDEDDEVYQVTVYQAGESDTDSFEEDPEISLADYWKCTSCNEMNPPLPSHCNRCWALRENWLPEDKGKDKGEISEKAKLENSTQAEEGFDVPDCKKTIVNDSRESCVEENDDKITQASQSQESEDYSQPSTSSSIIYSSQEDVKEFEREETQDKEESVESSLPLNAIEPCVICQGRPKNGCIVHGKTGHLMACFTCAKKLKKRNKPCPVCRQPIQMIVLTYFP
#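 Buffer or medium: Cells held in DMEM | Assay system: Stable mammalian line carrying autodegrading MDM2–luciferase fusion reporter | Quantity: 2000 cells/well | Times: 4 h settle plus 2 h compound, 37 °C | Doses: One concentration, 5 µM, with 0.2% DMSO | Technique: Luminescence with SteadyLite reagent, 15 min at room temperature | Benchmarks: Plate controls and plate blanks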
# BB579 growth dn – growth inhibitors of yeast BB579 in restrictive medium, primary screen, yeast lifespan-shortening project, S. cerevisiae; OD615, 48 h; inhibition, % at 10 µM; hit rate 0.51% among 140,000;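 active = inhibition above a set limit, 3 SD over the mean compound inhibition, cut at about 44% in these data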
#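 Test system: S. cerevisiae DeaD strain BB579 yeast; Medium: restrictive CSMM-D medium; Compound: one dose, 10 µM compound with 0.25% DMSO; Incubation: 4 h cell preincubation, 48 h compound exposure, 30 °C humidified; Signal: OD at 615 nm; Benchmarks: amphotericin B at 10 µg/mL as positive control.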
# Insulin prom inh – inhibitors of insulin promoter-driven GFP, primary screen, imaging, TRM-6 cells (human fetal islet line), eGFP reporter, cell count. reporter expression induced with tamoxifen. inhibition, % at 2 µM. hit rate 0.9% among 130,000. AID 1273, 2008;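 active = inhibition above the mean plus 3 SD, with well images judged a real hit on visual review, cut at about 60% in these data, passing the limit was not always enough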
# * hit, by the source's call; . = no result given. An excerpt weighted towards active compounds, which were near 4% of everything screened.
SMILES,Measles CPE,RAM inhibit,Yeast life ext,Mdm2 ligase inh,BB579 growth dn,Insulin prom inh
CN1CCN(CCCc2c3c(cc4c2CCC4)CCC3)CC1,25,0,2,-3,-14,.
Cn1ccc(=S)c2ccccc21,.,1,.,-4,.,89*
COc1cccc(C2=NOC(C(=O)NC(C)C)C2)c1 (stereo not given),57*,1,-13,-10,-6,.
N#Cc1c(-c2ccc(F)cc2)ccnc1N1CCOCC1,.,-1,.,-19,.,57
CCc1ccc(NS(=O)(=O)c2cccs2)cc1,20,-1,-11,-15,20,-36
O=C(Cn1cc([N+](=O)[O-])nc1[N+](=O)[O-])N1CCN(c2ccccc2)CC1,.,2,.,-1,.,.
CCOC(=O)N1CCN(C(=O)CN(c2ccccc2)S(C)(=O)=O)CC1,.,-1,.,-13,.,.
CC(=O)CCc1c(C)c2cc(C)ccc2[nH]c1=O,5,0,-8,-24,-31,70*
CN1C(c2ccc(F)cc2)=CS/C1=C(\C#N)c1nnc2n1-c1ccccc1SC2,31*,2,-21,-3,-17,.
CCOc1cc(S(=O)(=O)n2cc(-c3ccc(F)cc3)c(N)n2)cc(OCC)c1OCC,5,9.0*,-5,-18,-17,-282
COc1cc(S(=O)(=O)NC(C)C)ccc1Cl,33*,0,-4,3,-13,34
CCN(CC)S(=O)(=O)c1ccc2c(c1)C(=NO)c1cc(S(=O)(=O)N(CC)CC)ccc1-2,5,10*,.,-2,-46,-73
COc1ccc(OC)c(C(=O)c2ccc(C(=O)Nc3ccccc3)cc2)c1,7,4,0,-1,1,3
CC/C(C)=N/Nc1cccc([N+](=O)[O-])c1,11,0,-9,-15,98*,.
COC(=O)C1=C(CSc2nc3ccccc3s2)NC(=O)NC1c1ccc(F)cc1 (stereo not given),2,6,4,-5,-21,0
C=CCn1c(SCc2c(C)noc2C)nc2sc3c(c2c1=O)CCCC3,1,6,-6,-9,-15,11
CCOC(=O)CN(C(=O)CSc1nnc(-c2cccc(OC)c2)o1)c1ccc(F)cc1,5,6,4,-9,-19,.

# Compound activity from PubChem BioAssay.
